Laboratory results as given in ChEMBL document CHEMBL1128448, “Synthesis and antifungal activity of new azole derivatives containing an N-acylmorpholine ring” (1995).
Values after ≈ are worked out from the molar mass of the structure shown.

Experiments:
Nakaseomyces glabratus = test: In vitro evaluation of minimum inhibitory concentration against Torulopsis glabrata 78; format: functional
Procedure, shortened: (§1)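 Stocks are 800 μg/mL in 50% ethanol. Each plate gets 10 μL of inoculum at 10^5 cfu/mL. Incubation at 25 °C, 48 h for yeasts and 120 h for dermatophytes and molds. Organisms are ATCC strains or clinical isolates.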

Candida albicans [1] = test: In vivo evaluation of minimum inhibitory concentration against Candida albicans 406; format: functional; conditions: Candida albicans; read-out: MIC
Procedure, shortened: (§2)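 Broth macrodilution MIC following NCCLS M27-P, in RPMI-1640 buffered with 0.165 M MOPS. Fluconazole was dissolved in water and other drugs in DMSO. C. parapsilosis ATCC 22019 served as the reference strain in every run. MIC was the lowest concentration giving turbidity at or below the 80% inhibition standard.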

[2] = tested on: Meyerozyma guilliermondii; test: In vitro evaluation of minimum inhibitory concentration against Candida guilliermondii 26; format: functional; procedure, shortened: as §1
Mus sp. [3] = test: In vivo evaluation of % survival rate after peroral administration on 7th day at dose 1 mg/kg; format: functional; conditions: route oral, 1 mg/kg
Mus sp. [4] = test: In vivo evaluation of % survival rate after peroral administration on 3rd day at dose 2.5 mg/kg; format: functional; conditions: Mus sp., po
Microsporum canis = test: In vitro evaluation of minimum inhibitory concentration against Microsporum canis 47; format: functional; procedure, shortened: as §1
Candida parapsilosis = test: In vitro evaluation of minimum inhibitory concentration against Candida parapsilosis 61; format: functional; procedure, shortened: as §1
Mus sp. [5] = test: In vivo evaluation of % survival rate after peroral administration on 5th day at dose 1 mg/kg; format: functional; conditions: Mus sp., po
Rhodotorula mucilaginosa = test: In vitro evaluation of minimum inhibitory concentration against Rhodotorula rubra 16; format: functional; procedure, shortened: as §1
Aspergillus niger = test: In vitro evaluation of minimum inhibitory concentration against Aspergillus niger 18; format: functional; procedure, shortened: as §1
Trichophyton benhamiae = test: In vitro evaluation of minimum inhibitory concentration against Trichophyton mentagrophytes 23; format: functional, Arthroderma benhamiae; procedure, shortened: as §1
Mus sp. [6] = test: In vivo evaluation of % survival rate after peroral administration on 9th day at dose 2.5 mg/kg; format: functional; conditions: Mus sp., po
Mus sp. [7] = test: In vivo evaluation of % survival rate after peroral administration on 9th day at dose 1 mg/kg; format: functional; conditions: route oral, 1 mg/kg
Mus sp. [8] = test: In vivo evaluation of % survival rate after peroral administration on 3rd day at dose 1 mg/kg; format: functional; conditions: Mus sp., po
Trichophyton rubrum = test: In vitro evaluation of minimum inhibitory concentration against Trichophyton rubrum 90; format: functional; procedure, shortened: as §1
Pichia kudriavzevii = test: In vitro evaluation of minimum inhibitory concentration against Candida krusei 70; format: functional; procedure, shortened: as §1
Candida tropicalis = test: In vitro evaluation of minimum inhibitory concentration against Candida tropicalis 2.11; format: functional; procedure, shortened: as §1
Candida albicans [9] = test: In vitro evaluation of minimum inhibitory concentration against Candida albicans 76; format: functional; procedure, shortened: as §1
Aspergillus fumigatus = test: In vitro evaluation of minimum inhibitory concentration against Aspergillus fumigatus 33; format: functional; procedure, shortened: as §1
Kluyveromyces marxianus = test: In vitro evaluation of minimum inhibitory concentration against Candida pseudotropicalis 13; format: functional; procedure, shortened: as §1
Candida albicans [10] = test: In vivo evaluation of minimum inhibitory concentration against Candida albicans 60; format: functional; conditions: Candida albicans; read-out: MIC; procedure, shortened: as §2
Mus sp. [11] = test: In vivo evaluation of % survival rate after peroral administration on 7th day at dose 2.5 mg/kg; format: functional; conditions: Mus sp., po
Mus sp. [12] = test: In vivo evaluation of % survival rate after peroral administration on 5th day at dose 2.5 mg/kg; format: functional; conditions: Mus sp., po
Nannizzia gypsea = test: In vitro evaluation of minimum inhibitory concentration against Microsporum gypseum 22; format: functional; procedure, shortened: as §1
Aspergillus flavus = test: In vitro evaluation of minimum inhibitory concentration against Aspergillus flavus 19; format: functional; procedure, shortened: as §1
Candida albicans [13] = test: […] Evaluation of minimum inhibitory concentration against Candida albicans 406; format: functional; procedure, shortened: as §1
Candida albicans [14] = test: […] Evaluation of minimum inhibitory concentration against Candida albicans 60; format: functional; procedure, shortened: as §1
[15] = Nakaseomyces glabratus, read-out: MIC
[16] = Meyerozyma guilliermondii, read-out: MIC
[17] = Microsporum canis, read-out: MIC
[18] = Lodderomyces parapsilosis, read-out: MIC
[19] = Rhodotorula mucilaginosa, read-out: MIC
[20] = Aspergillus niger, read-out: MIC
[21] = Trichophyton benhamiae, read-out: MIC
[22] = Trichophyton rubrum, read-out: MIC
[23] = Pichia kudriavzevii, read-out: MIC
[24] = Candida tropicalis, read-out: MIC
[25] = Candida albicans, read-out: MIC
[26] = Aspergillus fumigatus, read-out: MIC
[27] = Kluyveromyces marxianus, read-out: MIC
[28] = Nannizzia gypsea, read-out: MIC
[29] = Aspergillus flavus, read-out: MIC

SMILES	MIC (Nakaseomyces glabratus; [15]) [µg/mL]	MIC (Candida albicans [1]) [µg/mL]	MIC [2, 16] [µg/mL]	survival at 2.5 mg/kg (Mus sp. [4]) [%]	MIC (Microsporum canis; [17]) [µg/mL]	MIC (Candida parapsilosis; [18]) [µg/mL]	MIC (Rhodotorula mucilaginosa; [19]) [µg/mL]	MIC (Aspergillus niger; [20]) [µg/mL]	MIC (Trichophyton benhamiae; [21]) [µg/mL]	survival at 2.5 mg/kg (Mus sp. [6]) [%]	MIC (Trichophyton rubrum; [22]) [µg/mL]	MIC (Pichia kudriavzevii; [23]) [µg/mL]	MIC (Candida tropicalis; [24]) [µg/mL]	MIC (Candida albicans [9]; [25]) [µg/mL]	MIC (Aspergillus fumigatus; [26]) [µg/mL]	MIC (Kluyveromyces marxianus; [27]) [µg/mL]	survival at 2.5 mg/kg (Mus sp. [11]) [%]	survival at 2.5 mg/kg (Mus sp. [12]) [%]	MIC (Nannizzia gypsea; [28]) [µg/mL]	MIC (Aspergillus flavus; [29]) [µg/mL]	also measured
C[C@H]1N(C(=O)c2ccc(C(F)(F)F)cc2)CC(=O)O[C@@]1(Cn1cncn1)c1ccc(F)cc1F (racemic)	> 80	40 (≈ 83.3 µM)	> 80	100	> 80	> 80	> 80	> 80	> 80	70	> 80	> 80	> 80	> 80	> 80	80 (≈ 167 µM)	95	100	> 80	> 80	Survival (Mus sp. [3]): 30%; survival at 1 mg/kg (Mus sp. [5]): 85%; Survival (Mus sp. [7]): 0%; survival at 1 mg/kg (Mus sp. [8]): 95%; MIC (Candida albicans [10]): 80 µg/mL (≈ 167 µM)
C[C@H]1N(C(=O)c2ccc(C(F)(F)F)cc2F)CC(=O)O[C@@]1(Cn1cncn1)c1ccc(F)cc1F (racemic)	> 80	20 (≈ 40.1 µM)	> 80	100	> 80	80 (≈ 161 µM)	> 80	> 80	> 80	90	> 80	> 80	80 (≈ 161 µM)	40 (≈ 80.3 µM)	> 80	80 (≈ 161 µM)	100	100	> 80	> 80	MIC (Candida albicans [10]): 20 µg/mL (≈ 40.1 µM)
C[C@H]1N(C(=O)c2ccc(OCC(F)(F)C(F)F)cc2)CC(=O)O[C@@]1(Cn1cncn1)c1ccc(F)cc1F (racemic)	> 80	10 (≈ 18.4 µM)	80 (≈ 147 µM)	100	> 80	80 (≈ 147 µM)	> 80	> 80	> 80	70	> 80	> 80	> 80	> 80	> 80	80 (≈ 147 µM)	90	100	> 80	> 80	MIC (Candida albicans [10]): 10 µg/mL (≈ 18.4 µM)
C[C@@H](NC(=O)c1ccc(C(F)(F)F)cc1)[C@](O)(Cn1cncn1)c1ccc(F)cc1F (racemic)				100						100							100	100			MIC (Nakaseomyces glabratus): >80 µg/mL; MIC [2]: 2.5 µg/mL (≈ 5.68 µM); MIC (Candida albicans [13]): 0.31 µg/mL (≈ 0.704 µM); Survival (Mus sp. [3]): 80%; MIC (Microsporum canis): >80 µg/mL; MIC (Candida parapsilosis): 20 µg/mL (≈ 45.4 µM); MIC (Rhodotorula mucilaginosa): 2.5 µg/mL (≈ 5.68 µM); MIC (Aspergillus niger): >80 µg/mL; MIC (Trichophyton benhamiae): >80 µg/mL; MIC (Candida albicans [14]): 0.63 µg/mL (≈ 1.43 µM); Survival (Mus sp. [7]): 60%; MIC (Trichophyton rubrum): >40 µg/mL; MIC (Pichia kudriavzevii): >80 µg/mL; MIC (Candida tropicalis): 80 µg/mL (≈ 182 µM); MIC (Candida albicans [9]): 80 µg/mL (≈ 182 µM); MIC (Aspergillus fumigatus): >80 µg/mL; MIC (Kluyveromyces marxianus): 40 µg/mL (≈ 90.8 µM); MIC (Nannizzia gypsea): >80 µg/mL; MIC (Aspergillus flavus): >40 µg/mL
CCC(C)n1ncn(-c2ccc(N3CCN(c4ccc(OC[C@H]5CO[C@](Cn6cncn6)(c6ccc(Cl)cc6Cl)O5)cc4)CC3)cc2)c1=O (some centres not stated) [ITRACONAZOLE]	> 80		0.15 (≈ 0.213 µM)		80 (≈ 113 µM)	0.07 (≈ 0.0992 µM)	> 80	> 80	> 80		0.63 (≈ 0.893 µM)	1.25 (≈ 1.77 µM)	20 (≈ 28.3 µM)	0.63 (≈ 0.893 µM)	0.15 (≈ 0.213 µM)	80 (≈ 113 µM)			80 (≈ 113 µM)	> 80	MIC (Candida albicans [13]): < 0.03 µg/mL; MIC (Candida albicans [14]): 0.07 µg/mL (≈ 0.0992 µM)
